Laboratory results published in paper PMC4424118 (Nature structural & molecular biology, 2015).

How the values were obtained:
HTR1D serotonin receptor = HTR1D serotonin receptor (Homo sapiens, UniProt P28221); assay: TANGO assay in antagonist mode, HTR1D; format: cell-based; details: 1 μM clozapine
HTR1A serotonin receptor = molecular target: T1, HTR1A serotonin receptor (Homo sapiens, UniProt P08908); assay: TANGO assay in antagonist mode, HTR1A; format: cell-based; details: 1 μM clozapine
T1 sequence (P08908 1-422): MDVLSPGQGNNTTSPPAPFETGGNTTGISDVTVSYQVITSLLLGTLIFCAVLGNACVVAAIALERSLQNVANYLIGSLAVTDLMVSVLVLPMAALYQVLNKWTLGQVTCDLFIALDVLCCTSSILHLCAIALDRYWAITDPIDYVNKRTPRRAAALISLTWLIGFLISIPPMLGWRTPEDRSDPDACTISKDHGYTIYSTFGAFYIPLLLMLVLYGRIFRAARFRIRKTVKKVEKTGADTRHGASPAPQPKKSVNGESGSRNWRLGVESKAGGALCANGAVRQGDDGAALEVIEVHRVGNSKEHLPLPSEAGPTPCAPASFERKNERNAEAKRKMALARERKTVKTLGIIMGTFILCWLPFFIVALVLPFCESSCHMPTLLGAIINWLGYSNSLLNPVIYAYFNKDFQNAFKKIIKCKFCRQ

MRGPRX2 [1] = molecular target: T2, MRGPRX2 (Homo sapiens, UniProt Q96LB1); assay: TANGO β-arrestin recruitment assay, MRGPRX2; format: cell-based; details: NCC-1 screen, confirmed in concentration-response studies
T2 sequence (Q96LB1 1-330): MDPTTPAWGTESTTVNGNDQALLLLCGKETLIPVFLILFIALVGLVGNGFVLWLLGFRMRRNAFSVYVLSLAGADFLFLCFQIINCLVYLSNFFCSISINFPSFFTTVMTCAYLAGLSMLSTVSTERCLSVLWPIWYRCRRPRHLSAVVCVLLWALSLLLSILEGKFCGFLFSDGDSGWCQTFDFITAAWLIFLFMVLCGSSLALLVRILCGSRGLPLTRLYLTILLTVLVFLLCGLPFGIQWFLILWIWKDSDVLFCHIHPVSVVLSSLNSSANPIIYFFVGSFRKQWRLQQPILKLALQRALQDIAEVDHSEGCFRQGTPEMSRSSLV

MRGPRX2 [2] = molecular target: T2, MRGPRX2; assay: calcium mobilization assay, stable MRGPRX2 cell line; format: cell-based; details: MRGPRX2-expressing stable cells
Procedure, shortened: (§1)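 Tetracycline-inducible Flp-In T-Rex HEK-T lines carried FLAG-tagged receptor in pcDNA5/FRT/TO and were kept with 15 μg/ml blasticidin and 100 μg/ml hygromycin B. Expression was induced with 1ug/ml tetracycline for 24 h. The calcium assay used 15,000 cells/well and FLIPR Calcium 4 dye (45 min 37°C, 15 min RT), with 16-point 3-fold dilutions at final 10 μM–0.003 nM. Fluorescence was read for 10 s baseline plus 120 s.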

MRGPRX2 [3] = molecular target: T2, MRGPRX2; assay: PI hydrolysis assay, MRGPRX2; format: cell-based
Procedure, shortened: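 HEK-293T cells were transiently transfected with 10 μg receptor DNA per 15 cm dish and seeded the next day on poly-L-lysine in 1% dialyzed FBS. They were labelled 16 h with 1 μCi/well ³H-inositol in inositol-free DMEM. Concentration series were applied in quadruplicate in HBSS/24 mM NaHCO₃/11 mM glucose/15 mM LiCl, pH 7.4, for 1 h at 37°C. Cells were lysed with 50 mM formic acid, and extracts were counted by SPA beads.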

DRD5 dopamine receptor = DRD5 dopamine receptor (Homo sapiens, UniProt P21918); assay: TANGO β-arrestin recruitment assay, DRD5; format: cell-based; details: PRESTO-TANGO screen and concentration-response (Fig. 4c)
DRD4 dopamine receptor = molecular target: T3, DRD4 dopamine receptor (Homo sapiens, UniProt P21917); assay: TANGO β-arrestin recruitment assay, DRD4; format: cell-based; details: PRESTO-TANGO screen and concentration-response (Fig. 4b)
T3 sequence (P21917 1-419): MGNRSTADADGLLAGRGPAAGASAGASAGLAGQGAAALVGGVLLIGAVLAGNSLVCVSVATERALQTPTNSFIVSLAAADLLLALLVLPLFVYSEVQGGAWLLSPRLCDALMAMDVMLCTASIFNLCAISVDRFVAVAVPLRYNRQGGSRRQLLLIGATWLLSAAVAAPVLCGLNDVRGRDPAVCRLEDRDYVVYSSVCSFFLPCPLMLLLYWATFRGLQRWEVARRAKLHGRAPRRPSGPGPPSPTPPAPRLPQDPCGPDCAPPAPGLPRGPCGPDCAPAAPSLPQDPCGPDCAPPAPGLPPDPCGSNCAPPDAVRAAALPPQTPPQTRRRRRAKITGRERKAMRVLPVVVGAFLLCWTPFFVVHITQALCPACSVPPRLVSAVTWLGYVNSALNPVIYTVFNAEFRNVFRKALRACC

[4] = tested on: 133 non-orphan, non-olfactory GPCR targets; assay: PRESTO-TANGO parallel GPCR-ome screening β-arrestin recruitment assay; format: cell-based, human; details: of 133 non-orphan
MRGPRX1 [5] = molecular target: T4, MRGPRX1 (Homo sapiens, UniProt Q96LB2); assay: cAMP; format: cell-based; details: Gs assay, HEK293T cells
[6] = tested on: 91 orphan and poorly annotated GPCRs; assay: TANGO screen of the NCC-1 library; format: cell-based, human; details: NCC-1 screen
MRGPRX2 [7] = molecular target: T2, MRGPRX2; assay: cAMP; format: cell-based; details: Gs assay, HEK293T cells
MRGPRX4 [8] = molecular target: T5, MRGPRX4 (Homo sapiens, UniProt Q96LA9); assay: calcium mobilization assay, stable MRGPRX4 cell line; format: cell-based; details: MRGPRX4-expressing stable cells
Procedure, shortened: as §1

MRGPRX4 orphan GPCR = MRGPRX4 orphan GPCR (Homo sapiens, UniProt Q96LA9); assay: TANGO β-arrestin recruitment assay, MRGPRX4; format: cell-based; details: initial NCC-1 screen
MRGPRX3 = MRGPRX3 (Homo sapiens, UniProt Q96LB0); assay: cAMP; format: cell-based; details: Gs assay, HEK293T cells
MRGPRX4 [9] = molecular target: T5, MRGPRX4; assay: cAMP; format: cell-based; details: Gs assay, HEK293T cells
MRGPRX4 [10] = molecular target: T5, MRGPRX4; assay: cAMP; format: cell-based; details: Gi assay, MRGPRX4-expressing cells
BB2 bombesin receptor = BB2 bombesin receptor (Homo sapiens, UniProt P30550); assay: calcium mobilization assay, BB2-expressing cells; format: cell-based
Procedure, shortened: (§2)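 Cells were plated at 15,000/well on poly-L-lysine in DMEM with 500 ug/ml G-418 and 1% dialyzed FBS, then held overnight. Loading was with FLIPR Calcium 4 dye in HBSS/2.5 mM probenecid/20 mM HEPES, pH 7.4–7.8, for 45 min at 37°C plus 15 min at RT. Compounds (10 mM DMSO stocks) ran as 16-point 3-fold dilutions, final 10 μM–0.003 nM. Fluorescence was read 10 s before and 120 s after addition.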

[11] = molecular target: BB2 bombesin receptor (GRPR) (Homo sapiens, UniProt P30550); assay: TANGO β-arrestin recruitment assay, BB2; format: cell-based
BB3 bombesin receptor = molecular target: T6, BB3 bombesin receptor (Homo sapiens, UniProt P32247); assay: calcium mobilization assay, BB3-expressing cells; format: cell-based
T6 sequence (P32247 1-399): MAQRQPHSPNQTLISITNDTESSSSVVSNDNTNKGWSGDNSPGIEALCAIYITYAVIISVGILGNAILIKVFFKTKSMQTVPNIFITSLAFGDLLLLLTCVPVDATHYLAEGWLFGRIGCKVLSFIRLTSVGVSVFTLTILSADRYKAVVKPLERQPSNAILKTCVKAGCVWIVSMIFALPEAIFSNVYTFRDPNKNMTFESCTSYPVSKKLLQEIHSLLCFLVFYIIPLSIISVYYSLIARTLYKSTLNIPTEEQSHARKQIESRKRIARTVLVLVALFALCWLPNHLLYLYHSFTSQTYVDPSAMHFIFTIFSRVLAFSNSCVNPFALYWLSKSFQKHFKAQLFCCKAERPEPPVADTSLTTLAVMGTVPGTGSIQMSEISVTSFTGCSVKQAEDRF
Procedure, shortened: as §2

[12] = molecular target: neuromedin B receptor (NMBR; BB1) (Homo sapiens, UniProt P28336); assay: calcium-release; format: cell-based; details: BB1-expressing cells
[13] = molecular target: neuromedin B receptor (NMBR; also known as the BB1 bombesin receptor) (Homo sapiens, UniProt P28336); assay: TANGO β-arrestin recruitment assay, NMBR; format: cell-based
MRGPRX1 [14] = molecular target: T4, MRGPRX1; assay: calcium mobilization assay, stable MRGPRX1 cell line; format: cell-based; details: MRGPRX1-expressing stable cells
Procedure, shortened: as §1

[15] = molecular target: T7, CX3CR1 chemokine receptor (Homo sapiens, UniProt P49238); assay: TANGO β-arrestin recruitment assay, CX3CR1; format: cell-based; details: n = 4
T7 sequence (P49238 1-355): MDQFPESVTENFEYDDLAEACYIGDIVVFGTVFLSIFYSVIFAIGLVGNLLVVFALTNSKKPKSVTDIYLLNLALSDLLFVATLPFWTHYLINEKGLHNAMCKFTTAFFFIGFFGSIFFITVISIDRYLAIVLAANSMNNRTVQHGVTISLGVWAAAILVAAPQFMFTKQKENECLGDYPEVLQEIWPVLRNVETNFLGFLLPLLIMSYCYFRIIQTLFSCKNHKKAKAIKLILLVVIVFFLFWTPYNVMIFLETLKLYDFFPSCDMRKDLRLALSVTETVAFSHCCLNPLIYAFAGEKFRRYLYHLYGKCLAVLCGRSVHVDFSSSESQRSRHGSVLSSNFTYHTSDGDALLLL

T5 sequence (Q96LA9 whole entry): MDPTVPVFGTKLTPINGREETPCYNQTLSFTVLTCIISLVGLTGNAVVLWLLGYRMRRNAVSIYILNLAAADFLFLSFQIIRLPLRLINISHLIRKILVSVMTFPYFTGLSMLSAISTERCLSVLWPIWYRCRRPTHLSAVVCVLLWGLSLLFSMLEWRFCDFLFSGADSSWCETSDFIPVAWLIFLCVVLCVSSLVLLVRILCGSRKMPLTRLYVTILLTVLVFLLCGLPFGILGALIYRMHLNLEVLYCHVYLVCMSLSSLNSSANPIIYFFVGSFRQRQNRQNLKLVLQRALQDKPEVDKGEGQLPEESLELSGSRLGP
T4 sequence (Q96LB2 whole entry): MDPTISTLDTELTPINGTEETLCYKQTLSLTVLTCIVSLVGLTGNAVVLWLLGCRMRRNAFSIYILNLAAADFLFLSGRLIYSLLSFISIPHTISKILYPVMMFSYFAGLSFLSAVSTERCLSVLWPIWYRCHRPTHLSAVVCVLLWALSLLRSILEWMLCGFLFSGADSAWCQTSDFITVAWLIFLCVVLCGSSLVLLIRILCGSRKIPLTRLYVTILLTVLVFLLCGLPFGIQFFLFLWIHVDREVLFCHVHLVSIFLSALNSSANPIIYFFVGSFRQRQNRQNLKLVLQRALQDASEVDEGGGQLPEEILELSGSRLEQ
Sequence of MRGPRX4 orphan GPCR (Q96LA9 whole entry): as the sequence (Q96LA9 whole entry) above
Sequence of DRD5 dopamine receptor (P21918 whole entry): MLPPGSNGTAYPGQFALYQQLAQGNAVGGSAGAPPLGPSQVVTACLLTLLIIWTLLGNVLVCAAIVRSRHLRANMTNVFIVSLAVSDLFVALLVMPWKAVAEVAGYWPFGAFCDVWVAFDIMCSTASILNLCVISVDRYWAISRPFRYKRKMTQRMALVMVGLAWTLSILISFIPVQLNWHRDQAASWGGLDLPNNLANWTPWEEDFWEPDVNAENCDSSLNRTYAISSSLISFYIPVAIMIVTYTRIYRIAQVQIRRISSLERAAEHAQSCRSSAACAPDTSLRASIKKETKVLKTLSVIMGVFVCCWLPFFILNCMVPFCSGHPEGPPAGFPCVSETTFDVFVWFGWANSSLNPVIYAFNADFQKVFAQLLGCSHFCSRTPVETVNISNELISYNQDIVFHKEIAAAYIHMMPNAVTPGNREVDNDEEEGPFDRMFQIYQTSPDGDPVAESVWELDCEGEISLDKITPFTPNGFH
Sequence of HTR1D serotonin receptor (P28221 whole entry): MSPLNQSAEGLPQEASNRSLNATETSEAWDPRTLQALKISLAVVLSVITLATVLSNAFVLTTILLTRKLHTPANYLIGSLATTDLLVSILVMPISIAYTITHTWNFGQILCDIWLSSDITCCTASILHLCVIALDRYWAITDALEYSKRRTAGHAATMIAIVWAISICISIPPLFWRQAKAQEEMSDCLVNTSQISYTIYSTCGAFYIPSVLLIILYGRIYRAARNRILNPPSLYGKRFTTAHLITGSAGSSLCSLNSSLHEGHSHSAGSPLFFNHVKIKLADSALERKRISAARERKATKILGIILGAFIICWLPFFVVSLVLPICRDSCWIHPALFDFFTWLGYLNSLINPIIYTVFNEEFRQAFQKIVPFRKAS
Sequence of UniProt P28336 (P28336 whole entry): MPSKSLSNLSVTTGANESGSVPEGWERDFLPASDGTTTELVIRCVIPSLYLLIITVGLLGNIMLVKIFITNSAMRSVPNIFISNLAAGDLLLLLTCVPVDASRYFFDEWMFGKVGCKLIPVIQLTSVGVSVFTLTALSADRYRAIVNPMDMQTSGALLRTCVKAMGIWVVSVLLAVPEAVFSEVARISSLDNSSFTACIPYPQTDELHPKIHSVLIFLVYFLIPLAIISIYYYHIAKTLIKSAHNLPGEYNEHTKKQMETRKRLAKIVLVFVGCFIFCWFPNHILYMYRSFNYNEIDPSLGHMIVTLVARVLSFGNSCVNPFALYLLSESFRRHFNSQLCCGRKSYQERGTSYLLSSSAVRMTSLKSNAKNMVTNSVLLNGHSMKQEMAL
Sequence of neuromedin B receptor (NMBR; BB1) (P28336 whole entry): as above
Sequence of MRGPRX3 (Q96LB0 whole entry): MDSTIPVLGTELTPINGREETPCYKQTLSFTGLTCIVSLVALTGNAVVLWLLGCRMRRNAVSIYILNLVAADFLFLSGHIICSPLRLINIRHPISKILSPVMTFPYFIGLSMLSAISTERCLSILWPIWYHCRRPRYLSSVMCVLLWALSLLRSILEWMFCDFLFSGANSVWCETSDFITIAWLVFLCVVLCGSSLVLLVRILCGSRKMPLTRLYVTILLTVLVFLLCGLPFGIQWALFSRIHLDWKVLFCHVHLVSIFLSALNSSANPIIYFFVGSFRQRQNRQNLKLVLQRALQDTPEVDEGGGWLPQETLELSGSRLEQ
Sequence of BB2 bombesin receptor (GRPR) (P30550 whole entry): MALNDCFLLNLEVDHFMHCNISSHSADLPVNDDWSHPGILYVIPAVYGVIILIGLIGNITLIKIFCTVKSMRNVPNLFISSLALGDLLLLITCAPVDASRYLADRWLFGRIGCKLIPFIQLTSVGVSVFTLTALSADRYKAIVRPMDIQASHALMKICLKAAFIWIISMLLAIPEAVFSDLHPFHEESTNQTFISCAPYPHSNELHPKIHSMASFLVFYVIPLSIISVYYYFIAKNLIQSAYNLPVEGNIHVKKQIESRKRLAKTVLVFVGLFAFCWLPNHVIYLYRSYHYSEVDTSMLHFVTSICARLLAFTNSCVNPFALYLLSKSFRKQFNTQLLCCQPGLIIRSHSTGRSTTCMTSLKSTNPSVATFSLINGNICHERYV
Sequence of BB2 bombesin receptor (P30550 whole entry): as above

## CN1CCN(C2=Nc3cc(Cl)ccc3Nc3ccccc32)CC1 [clozapine]
HTR1D serotonin receptor
  effect of pre-exposure on responses to the agonist LSD: little or no effect
HTR1A serotonin receptor
  effect of pre-exposure on responses to the agonist LSD: little or no effect

## CN1CC[C@]2(c3cccc(O)c3)Cc3nc4ccccc4cc3C[C@H]2C1 [SB 205,607]
MRGPRX2 [1]
  activity in the TANGO assay at MRGPRX2: most active compounds
MRGPRX2 [2]
  calcium mobilization response: concentration-dependent responses
MRGPRX2 [3]
  concentration-dependent activity at MRGPRX2 by PI hydrolysis: confirmed

## CCN(CC)C(=O)[C@@H]1C=C2c3cccc4[nH]cc(c34)C[C@H]2N(C)C1 [LSD, lysergic acid diethylamide]
DRD5 dopamine receptor
  activity at the D5 dopamine receptor: displayed activity
DRD4 dopamine receptor
  activity at the D4 dopamine receptor: displayed activity
[4]
  number of tested targets with activity: 15

## CC(C)[C@H]1CC[C@H](C(=O)N[C@H](Cc2ccccc2)C(=O)O)CC1 [Nateglinide, nateglinide]
MRGPRX1 [5]
  activity when cAMP was measured at MRGPRX1: inactive
[6]
  selectivity among the 91 targets tested: apparently selective
MRGPRX2 [7]
  activity when cAMP was measured at MRGPRX2: inactive
MRGPRX4 [8]
  calcium mobilization response: concentration-dependent responses
MRGPRX4 orphan GPCR
  increase in luminescence over basal levels: 45 fold
MRGPRX3
  activity when cAMP was measured at MRGPRX3: inactive
MRGPRX4 [9]
  activity when cAMP was measured at MRGPRX4: exceedingly modest activity at high concentrations
MRGPRX4 [10]
  inhibition of the cAMP response to isoproterenol: inability

## CC(C)(C)NC(=O)[C@@H]1C[C@@H]2CCCC[C@@H]2CN1C[C@@H](O)[C@H](Cc1ccccc1)NC(=O)[C@H](CC(N)=O)NC(=O)c1ccc2ccccc2n1 [Saquinavir, saquinavir]
BB2 bombesin receptor
  calcium mobilization response: did not stimulate a response
[11]
  response of BB2 in the TANGO assay: insensitive
BB3 bombesin receptor
  calcium mobilization response: did stimulate a response
[12]
  calcium mobilization response: did not stimulate a response
[13]
  response of BB1 in the TANGO assay: insensitive

## BAM8-22
MRGPRX1 [14]
  calcium mobilization response: concentration-dependent responses

B1: CX3CL1: ligand of the CX3CR1 chemokine receptor (protein)
chain: QHHGVTKCNITCSKMTSKIPVALLIHYQQNQASCGKRAIILETRQHRLFCADPKEQWVKDAMQHLDRQAAALTRNGGTFEKQIGEVKPRTTPAAGGMDESVVLEPEATGESSSLEPTPSSQEAQRALGTSPELPTGVTGSSGTRLPPTPKAQDGGPVGTELFRVPPVSTAATWQSSAPHQPGPSLWAEAKTSEAPSTQDPSTQASTASSPAPEENAPSEGQRVWGQGQSPRPENSLEREEMGPVPAHTDAFQDWGPGSMAHVSVVPVSSEGTPSREPVASGSWTPKAEEPIHATMDPQRLGVLITPVPDAQAATRRQAVGLLAFLGLLFCLGVAMFTYQSLQGCPRKMAGEMAEGLRYIPRSCGSNSYVLVPV
[15]
  EC50: 0.34 nM
